Bioassay records (PubChem BioAssay)
EBI2 block: EBI2 receptor antagonists, beta-arrestin recruitment, primary screen, cell-based, luminescence, 7a,25-OHC stimulation, uHTS | 7a,25-OHC stimulated | inhibition, % at 5 µM | hit rate 0.81% among 360,000 | AID 651636, 2012; in the data active means inhibition above about 38%;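 further: enzyme fragment complementation signal reports receptor beta-arrestin coupling in cells; 0% = agonist plus DMSO wells and 100% = wells without agonist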
Target sequence (P32249 whole entry, looked up, the tested form may be a part): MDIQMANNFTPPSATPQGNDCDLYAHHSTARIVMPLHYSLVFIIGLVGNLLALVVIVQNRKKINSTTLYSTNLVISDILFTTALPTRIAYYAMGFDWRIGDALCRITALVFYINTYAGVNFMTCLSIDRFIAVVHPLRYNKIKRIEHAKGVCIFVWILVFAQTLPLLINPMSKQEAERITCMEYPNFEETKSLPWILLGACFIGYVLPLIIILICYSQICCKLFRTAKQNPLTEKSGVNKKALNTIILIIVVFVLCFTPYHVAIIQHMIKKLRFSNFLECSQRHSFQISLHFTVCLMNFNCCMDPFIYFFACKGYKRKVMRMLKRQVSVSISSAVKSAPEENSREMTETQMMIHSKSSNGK
APJ antag: antagonists of human apelin receptor APJ, primary screen, CHO-K1 cells, beta-arrestin complementation, luminescence; P35414; inhibition, % at 20 µM; hit rate 0.32% among 330,000; AID 2521, 2010;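 active means inhibition above about 40% at 20 µM, limit read from the data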;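 further: cells challenged with 10 nM apelin-13 agonist together with compound; plate controls were apelin-13 plus DMSO wells for no effect and DMSO wells lacking apelin-13 for full effect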
CCR6 antag: CCR6 receptor antagonists, primary screen, cell-based, CHO-K1, luminescence, beta-arrestin, uHTS; C-C chemokine receptor type 6 (Homo sapiens), P51684; AID 493098, 2011; CHO-K1 CCR6 PathHunter beta-arrestin, CCL20-stimulated; hit rate 0.49% among 340,000; inhibition, % at 20 µM;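 active means compounds whose inhibition of the agonist-driven luminescence signal at 20 µM reaches about 50%, limit read from the data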;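 further: cells stimulated with CCL20 at 14 nM final; plate controls were DMSO with CCL20 for no effect and DMSO without agonist for full effect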
CXCR6 inh: CXCR6 receptor inhibitors, primary screen, cell-based, beta-arrestin, luminescence, CHO-K1 PathHunter, 1536-well. C-X-C chemokine receptor type 6 (Homo sapiens), O00574. inhibition, % at 20 µM. hit rate 0.36% among 360,000. AID 602244, 2012; in the data active means inhibition above about 34%, passing the limit was not always enough;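 further: antagonist mode with CXCL16 agonist at 10 nM final; 0% = 10 nM CXCL16 with DMSO and 100% = unstimulated wells without agonist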
Target sequence (O00574 whole entry, looked up): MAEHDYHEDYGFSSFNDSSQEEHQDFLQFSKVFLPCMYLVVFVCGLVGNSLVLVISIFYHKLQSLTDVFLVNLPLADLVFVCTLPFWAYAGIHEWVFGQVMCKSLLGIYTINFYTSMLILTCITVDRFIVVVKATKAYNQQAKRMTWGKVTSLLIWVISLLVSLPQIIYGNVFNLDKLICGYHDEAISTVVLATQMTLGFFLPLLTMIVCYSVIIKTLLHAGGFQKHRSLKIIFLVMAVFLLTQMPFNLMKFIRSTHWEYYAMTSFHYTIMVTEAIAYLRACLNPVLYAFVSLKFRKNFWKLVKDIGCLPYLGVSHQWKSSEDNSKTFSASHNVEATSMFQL
APJ agonist: agonists of human apelin receptor APJ, primary screen, CHO-K1 cells, PathHunter beta-arrestin, luminescence; P35414; activation, % at 20 µM; 0% DMSO wells, 100% apelin; hit rate 0.11% among 330,000;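 active means activation more than six SD over the plate average, tested at 20 µM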;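 further: 0% = DMSO alone and 100% = apelin-13 at 10 nM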
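Incubation: overnight seeding, 90 min compound at 25 °C, 1 h detection; test system: PathHunter CHO-K1 APJ (AGTRL-1) beta-arrestin reporter cells; amount: 1000 cells/well; doses: one dose, 20 µM compound, 1% DMSO; measured by: beta-gal luminescence; measure: agonist-driven arrestin binding to APJ; benchmarks: negative DMSO alone, positive Apelin-13 at 10 nM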
HTR2A ag: mouse Htr2a agonists via beta-arrestin recruitment, primary screen, cell-based, luminescence. 5-hydroxytryptamine receptor 2A (Mus musculus), P35363. CHO-K1 mHTR2A beta-arrestin complementation; percent of 30 µM serotonin response. activation, % at 7.6 µM. hit rate 0.66% among 360,000. AID 624169, 2012;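 active means activation above a run cutoff, the mean activation of all tested compounds plus 3 SD, cut at about 14% in these data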;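 further: 0% = plate median of compound wells and 100% = 30 µM serotonin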
EBI2 conf: EBI2 antagonist hit retest, beta-arrestin, confirmation, cell-based, single concentration, luminescence, 7a,25-OHC stimulation. shares compounds with EBI2 block. 7a,25-OHC antagonism. inhibition, % at 5 µM. hit rate 29% among 2,400. AID 651997, 2013;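 active means inhibition of at least 50%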
EBI2 ag: EBI2 agonist activity of antagonist hits, confirmation, counter-screen for EBI2 antagonist project, cell-based, single concentration, agonist mode, luminescence; shares compounds with EBI2 block; EBI2-expressing cells, 60 min; 0% vehicle, 100% 7α,25-dihydroxycholesterol control; activation, % at 5 µM; 2,400 tested, under 10 active;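 active means activation of at least 50%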
bGal cs: E. coli beta-galactosidase enzyme inhibition, confirmation, counter-screen for EBI2 antagonist project, biochemical, luminescence, single concentration | shares compounds with EBI2 block | purified beta-galactosidase, luminescent Galacton Star, 15 min | inhibition, % at 5 µM | hit rate 1% among 2,400 | AID 652176, 2013;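 active means replicate-average signal at least 3 plate SD below neutral wells, shown as high inhibition, flagging enzyme-inhibiting false positives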;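 further: 0% = DMSO wells with enzyme and 100% = wells lacking enzyme; higher means stronger loss of beta-gal luminescence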
Numbers without * were called inactive. In the library only some 2.1% were active in any assay of this set; here they are far more common.

How did CCN(CC(=O)Nc1ccc2c(c1)OCCO2)C(=O)c1ccc(C(F)(F)F)cc1 do in these assays?
EBI2 block: -11.6; APJ antag: -2.5; CCR6 antag: 10.0; CXCR6 inh: -14.4; APJ agonist: -1.2; HTR2A ag: -5.7

How did Cc1ccc(/C=C/C(=O)NCCCc2ccccc2)cc1 do in these assays?
EBI2 block: 48.8*; APJ antag: 14.9; CCR6 antag: 21.8; CXCR6 inh: 11.6; APJ agonist: -1.3; HTR2A ag: -1.1; EBI2 conf: 38.7; EBI2 ag: -1.2; bGal cs: -1.9

What do the screens show for `Cc1ccc(SCC2(O)CCN(C(=O)c3ccc(Cl)cc3)CC2)cc1`?
EBI2 block: 47.1*; APJ antag: -7.8; CCR6 antag: 39.2; CXCR6 inh: -8.6; APJ agonist: 1.9; HTR2A ag: -6.7; EBI2 conf: 46.2; EBI2 ag: -1.2; bGal cs: -18.6

How did Cc1cc(C)c(S(=O)(=O)Nc2ccccc2-c2ccccc2)c(C)c1 do in these assays?
EBI2 block: 57.1*; APJ antag: -6.6; CCR6 antag: 28.6; CXCR6 inh: -0.6; APJ agonist: -2.5; HTR2A ag: -7.8; EBI2 conf: 27.9; EBI2 ag: -0.2; bGal cs: 7.4

What do the screens show for `Cc1ccc(CNCC(O)(c2ccccc2)c2ccc(Cl)cc2)cc1` (configuration not stated)?
EBI2 block: 4.4; CCR6 antag: 14.9; CXCR6 inh: 4.8; HTR2A ag: 1.8

How did O=C(O)c1cccc(-n2cccc2/C=C/[N+](=O)[O-])c1 do in these assays?
EBI2 block: 2.6; APJ antag: -8.1; CCR6 antag: 12.7; CXCR6 inh: 8.0; APJ agonist: -2.7; HTR2A ag: -1.4

Results for Cc1ccnc(NC(=O)c2sc3cc(Cl)ccc3c2Cl)c1 ?
EBI2 block: 54.7*; APJ antag: -3.7; CCR6 antag: -0.8; CXCR6 inh: -1.4; APJ agonist: -0.1; HTR2A ag: -3.6; EBI2 conf: 55.2*; EBI2 ag: -1.8; bGal cs: -10.6

What do the screens show for `O=C(N/N=C/c1ccc(-c2cccc([N+](=O)[O-])c2)o1)c1cccs1`?
EBI2 block: 0.1; APJ antag: -0.9; CCR6 antag: 3.0; CXCR6 inh: -4.8; APJ agonist: -2.8; HTR2A ag: -1.3

Results for O=C(O)C1=C[C@H](c2ccc3c(c2)OCO3)C[C@H](OCCCCO)O1 ?
EBI2 block: -5.1; APJ antag: 7.4; CCR6 antag: -2.3; CXCR6 inh: 5.7; APJ agonist: -1.6; HTR2A ag: 4.4

How did N#C/C(=C\c1cccn1S(=O)(=O)c1cccc(C#N)c1)S(=O)(=O)c1ccc(F)cc1 do in these assays?
EBI2 block: 5.9; CXCR6 inh: 2.0; HTR2A ag: 0.1

Results for COc1ccc(C(C(=O)NC2CCCCC2)N(C(=O)c2snc(C(N)=O)c2N)c2ccc(OC)cc2OC)cc1 (configuration not stated) ?
EBI2 block: 70.0*; APJ antag: 11.4; CCR6 antag: -1.3; CXCR6 inh: 6.9; APJ agonist: -3.4; HTR2A ag: 5.1; EBI2 conf: 73.0*; EBI2 ag: -0.7; bGal cs: 8.9

What do the screens show for `COc1ccc(-c2cc(=O)oc3cc4occ(C)c4cc23)cc1`?
EBI2 block: 49.0*; APJ antag: -2.2; CCR6 antag: 21.5; CXCR6 inh: 11.4; APJ agonist: -2.3; HTR2A ag: 6.6; EBI2 conf: 33.4; EBI2 ag: 0.3; bGal cs: 6.0

Results for COc1cc(NC(=O)c2cc([N+](=O)[O-])ccc2N2CCOCC2)ccc1NC(=O)c1ccco1 ?
EBI2 block: 55.1*; APJ antag: -44.2; CCR6 antag: 15.1; CXCR6 inh: -2.4; APJ agonist: -3.5; HTR2A ag: 0.1; EBI2 conf: 7.2; EBI2 ag: -1.2; bGal cs: -4.3

What do the screens show for `C/C(=N\NC(=O)c1c[nH]c2ccccc12)c1ccccn1`?
EBI2 block: 7.2; APJ antag: -40.1; CCR6 antag: 0.0; CXCR6 inh: -4.2; APJ agonist: 5.1; HTR2A ag: -4.9

How did O=C(CSc1ccc(Cl)cc1)N1CCN(c2ccc(Cl)cc2[N+](=O)[O-])CC1 do in these assays?
EBI2 block: 82.4*; APJ antag: 18.7; CCR6 antag: 5.3; CXCR6 inh: -1.4; APJ agonist: -0.3; HTR2A ag: -4.2; EBI2 conf: 76.0*; EBI2 ag: 1.8; bGal cs: 8.5

What do the screens show for `COc1ccc(-n2nnnc2CNC(=O)c2ccc3c(c2)OCO3)cc1`?
EBI2 block: 6.8; APJ antag: -0.6; CCR6 antag: 8.0; CXCR6 inh: -1.2; APJ agonist: -3.7; HTR2A ag: 3.5

How did Cc1ccc(CON=C2CCN(c3ncc(C(F)(F)F)cc3Cl)CC2)cc1 do in these assays?
EBI2 block: 42.8*; APJ antag: 12.2; CCR6 antag: -18.3; CXCR6 inh: 0.7; APJ agonist: 0.5; HTR2A ag: 0.6; EBI2 conf: 3.7; EBI2 ag: 0.2; bGal cs: -11.9

What do the screens show for `CC(Oc1ccccc1F)c1nnc(SCC(=O)N(c2ccccc2)C2CCS(=O)(=O)C2)o1` (configuration not stated)?
EBI2 block: -4.3; APJ antag: 2.2; CCR6 antag: 0.7; CXCR6 inh: 7.4; APJ agonist: -1.3; HTR2A ag: 1.6

How did Cc1ccc(C)c(N2CCN(C(=O)c3ccc4nc(-c5ccco5)c(-c5ccco5)nc4c3)CC2)c1 do in these assays?
EBI2 block: 44.5*; APJ antag: 1.5; CCR6 antag: 9.3; CXCR6 inh: 11.5; APJ agonist: 1.4; HTR2A ag: 0.6; EBI2 conf: 32.6; EBI2 ag: -0.5; bGal cs: 10.9

How did COc1ccc(N2CCN(C(=O)c3cc(=O)c4ccc(C)cc4o3)CC2)cc1 do in these assays?
EBI2 block: 49.7*; APJ antag: 9.6; CCR6 antag: -5.5; CXCR6 inh: -14.2; APJ agonist: -1.6; HTR2A ag: -7.8; EBI2 conf: 49.4; EBI2 ag: -1.8; bGal cs: -15.7
